# Experimental data gathered from unrelated publications.
# Protocols differ between the studies behind these lines.
# Target: Inhibitor of nuclear factor kappa-B kinase subunit beta (IKBKB, Homo sapiens, UniProt O14920)
# Sequence (O14920 1-756, as in one of the studies): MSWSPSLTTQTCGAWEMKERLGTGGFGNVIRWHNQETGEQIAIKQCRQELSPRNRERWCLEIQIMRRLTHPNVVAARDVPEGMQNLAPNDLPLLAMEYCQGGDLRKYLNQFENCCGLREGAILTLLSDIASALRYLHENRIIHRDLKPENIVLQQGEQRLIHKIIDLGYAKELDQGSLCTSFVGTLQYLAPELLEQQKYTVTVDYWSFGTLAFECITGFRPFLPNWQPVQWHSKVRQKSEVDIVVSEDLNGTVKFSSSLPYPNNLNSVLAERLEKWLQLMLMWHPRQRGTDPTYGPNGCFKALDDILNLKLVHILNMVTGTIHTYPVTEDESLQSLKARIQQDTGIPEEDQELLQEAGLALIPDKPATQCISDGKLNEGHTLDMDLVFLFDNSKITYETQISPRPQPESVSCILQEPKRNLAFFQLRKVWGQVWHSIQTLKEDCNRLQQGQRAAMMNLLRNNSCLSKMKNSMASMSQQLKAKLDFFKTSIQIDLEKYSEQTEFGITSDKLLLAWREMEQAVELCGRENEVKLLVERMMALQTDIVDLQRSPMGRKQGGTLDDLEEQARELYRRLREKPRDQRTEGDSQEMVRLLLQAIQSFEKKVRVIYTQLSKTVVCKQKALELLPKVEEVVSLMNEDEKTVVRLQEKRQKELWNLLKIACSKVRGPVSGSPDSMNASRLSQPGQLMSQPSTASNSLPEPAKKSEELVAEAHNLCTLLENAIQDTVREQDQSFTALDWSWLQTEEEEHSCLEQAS
Structure (SMILES),read-out,mode,method,tested at,measurement,value
CCCCC(=O)Nc1ccc(-c2ccc3ncn(CCC)c(=O)c3c2)cn1,binding,,competition with immobilised ligand,0.5 µM,remaining binding,100%
N#Cc1ccc(NC(=O)Nc2ccccc2)cc1,cell-free assay,,competition with immobilised ligand,25 µM,remaining binding,100%
Cc1ccc(NC(=O)c2ccnc(C(F)(F)F)c2)cc1-c1cc(OCCO)nc(N2CCOCC2)c1,binding,,competition with immobilised ligand,1 µM,remaining binding,97%
COc1ccc2oc(-c3ccc4nc(N)oc4c3)c/c(=N\c3ccccc3NC(=O)CCN)c2c1,binding,,,1 µM,remaining binding,102%
C=CC(=O)N1CCC[C@@H](n2nc(-c3ccc(Oc4ccccc4)cc3)c3c(N)ncnc32)C1,enzyme activity,inhibitor,,1 µM,inhibition,30%
C#Cc1cnc(Nc2ccnc(CO)c2)nc1Nc1ccccc1S(C)(=O)=NC#N (centres unmarked),cell-free assay,,,1 µM,remaining signal,97%
CN1CCN(C(=O)c2ccc(NC(=O)Nc3ccc(N(C)c4ccnc(Nc5ccc(CS(C)(=O)=O)cc5)n4)cc3)cc2)CC1,binding,,competition with immobilised ligand,1 µM,remaining binding,70%
CO[C@@H]1[C@H](N(C)C(=O)c2ccccc2)C[C@H]2O[C@]1(C)n1c3ccccc3c3c4c(c5c6ccccc6n2c5c31)C(=O)NC4,enzyme activity,inhibitor,,1 µM,inhibition,13%
